# Laboratory results published in ChEMBL document CHEMBL4689842, “EUbOPEN Chemogenomics Library wave 1” (2021).
# System: U2OS
# Assay: Multiplex assay against U2OS
# Format: toxicity, cell-based
# Conditions: human
# In short: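 Live cells were stained at seeding with Hoechst33342, BioTracker Green Microtubule Cytoskeleton Dye, MitoTracker Red and Annexin V Alexa Fluor 680. Following compound addition, they were imaged on a CQ1 microscope at 37°C and 5% CO2 and gated by CellPathfinder machine learning into Hoechst high-intensity objects or normal cells, with normal cells split into healthy, pyknosed or fragmented nuclei and pyknosed cells into mitotic or apoptotic. Tubulin, mitochondrial-mass and membrane-permeability phenotypes are per cents of healthy-nucleus cells.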
# [1] = 12 h, 1 µM, compound concentration 1 uM, replicate 1
# [2] = 12 h, 1 µM, compound concentration 1 uM, replicate 2
# [3] = 12 h, 10 µM, compound concentration 10 uM, replicate 1
# [4] = 12 h, 10 µM, compound concentration 10 uM, replicate 2
# [5] = 24 h, 1 µM, compound concentration 1 uM, replicate 1
# [6] = 24 h, 1 µM, compound concentration 1 uM, replicate 2
# [7] = 24 h, 10 µM, compound concentration 10 uM, replicate 1
# [8] = 24 h, 10 µM, compound concentration 10 uM, replicate 2
# [9] = 48 h, 1 µM, compound concentration 1 uM, replicate 1
# [10] = 48 h, 1 µM, compound concentration 1 uM, replicate 2
# [11] = 48 h, 10 µM, compound concentration 10 uM, replicate 1
# [12] = 48 h, 10 µM, compound concentration 10 uM, replicate 2
structure (smiles),measurement,setting,value
COc1cccc([C@@H](C)NCCCc2ccccc2Cl)c1.Cl [TECALCET HYDROCHLORIDE],Population Apoptotic (%),[1],50%
same,Population Fragmented Nuclei (%),[1],22%
same,Population Healthy Nuclei (%),[1],72%
same,Population Hoechst High Intensity Objects (%),[1],32%
same,Population Membrane Permeable-Phenotype (%),[1],3%
same,Population Mitochondria Different-Phenotype (%),[1],34%
same,Population Mitotic Cells (%),[1],50%
same,Population Normal (%),[1],67%
same,Population Pyknosed Nuclei (%),[1],5%
same,Population Tubulin-Different-Phenotype (%),[1],30%
same,Total Cell Count,[1],188
same,Population Apoptotic (%),[2],16%
same,Population Fragmented Nuclei (%),[2],10%
same,Population Healthy Nuclei (%),[2],81%
same,Population Hoechst High Intensity Objects (%),[2],10%
same,Population Membrane Permeable-Phenotype (%),[2],6%
same,Population Mitochondria Different-Phenotype (%),[2],20%
same,Population Mitotic Cells (%),[2],83%
same,Population Normal (%),[2],89%
same,Population Pyknosed Nuclei (%),[2],8%
same,Population Tubulin-Different-Phenotype (%),[2],18%
same,Total Cell Count,[2],70
same,Population Apoptotic (%),[3],62%
same,Population Fragmented Nuclei (%),[3],11%
same,Population Healthy Nuclei (%),[3],64%
same,Population Hoechst High Intensity Objects (%),[3],8%
same,Population Membrane Permeable-Phenotype (%),[3],6%
same,Population Mitochondria Different-Phenotype (%),[3],86%
same,Population Mitotic Cells (%),[3],37%
same,Population Normal (%),[3],91%
same,Population Pyknosed Nuclei (%),[3],23%
same,Population Tubulin-Different-Phenotype (%),[3],90%
same,Total Cell Count,[3],53
same,Population Apoptotic (%),[4],41%
same,Population Fragmented Nuclei (%),[4],7%
same,Population Healthy Nuclei (%),[4],75%
same,Population Hoechst High Intensity Objects (%),[4],5%
same,Population Membrane Permeable-Phenotype (%),[4],18%
same,Population Mitochondria Different-Phenotype (%),[4],90%
same,Population Mitotic Cells (%),[4],58%
same,Population Normal (%),[4],94%
same,Population Pyknosed Nuclei (%),[4],17%
same,Population Tubulin-Different-Phenotype (%),[4],96%
same,Total Cell Count,[4],83
same,Population Apoptotic (%),[5],44%
same,Population Fragmented Nuclei (%),[5],22%
same,Population Healthy Nuclei (%),[5],57%
same,Population Hoechst High Intensity Objects (%),[5],26%
same,Population Membrane Permeable-Phenotype (%),[5],3%
same,Population Mitochondria Different-Phenotype (%),[5],30%
same,Population Mitotic Cells (%),[5],55%
same,Population Normal (%),[5],73%
same,Population Pyknosed Nuclei (%),[5],20%
same,Population Tubulin-Different-Phenotype (%),[5],19%
same,Total Cell Count,[5],239
same,Population Apoptotic (%),[6],77%
same,Population Fragmented Nuclei (%),[6],8%
same,Population Healthy Nuclei (%),[6],80%
same,Population Hoechst High Intensity Objects (%),[6],8%
same,Population Membrane Permeable-Phenotype (%),[6],6%
same,Population Mitochondria Different-Phenotype (%),[6],6%
same,Population Mitotic Cells (%),[6],22%
same,Population Normal (%),[6],91%
same,Population Pyknosed Nuclei (%),[6],10%
same,Population Tubulin-Different-Phenotype (%),[6],12%
same,Total Cell Count,[6],95
same,Population Apoptotic (%),[7],50%
same,Population Fragmented Nuclei (%),[7],12%
same,Population Healthy Nuclei (%),[7],63%
same,Population Hoechst High Intensity Objects (%),[7],12%
same,Population Membrane Permeable-Phenotype (%),[7],10%
same,Population Mitochondria Different-Phenotype (%),[7],81%
same,Population Mitotic Cells (%),[7],50%
same,Population Normal (%),[7],87%
same,Population Pyknosed Nuclei (%),[7],23%
same,Population Tubulin-Different-Phenotype (%),[7],79%
same,Total Cell Count,[7],61
same,Population Apoptotic (%),[8],35%
same,Population Fragmented Nuclei (%),[8],8%
same,Population Healthy Nuclei (%),[8],70%
same,Population Hoechst High Intensity Objects (%),[8],8%
same,Population Membrane Permeable-Phenotype (%),[8],24%
same,Population Mitochondria Different-Phenotype (%),[8],91%
same,Population Mitotic Cells (%),[8],64%
same,Population Normal (%),[8],91%
same,Population Pyknosed Nuclei (%),[8],20%
same,Population Tubulin-Different-Phenotype (%),[8],92%
same,Total Cell Count,[8],97
same,Population Apoptotic (%),[9],83%
same,Population Fragmented Nuclei (%),[9],29%
same,Population Healthy Nuclei (%),[9],60%
same,Population Hoechst High Intensity Objects (%),[9],20%
same,Population Membrane Permeable-Phenotype (%),[9],8%
same,Population Mitochondria Different-Phenotype (%),[9],34%
same,Population Mitotic Cells (%),[9],16%
same,Population Normal (%),[9],79%
same,Population Pyknosed Nuclei (%),[9],10%
same,Population Tubulin-Different-Phenotype (%),[9],14%
same,Total Cell Count,[9],378
same,Population Apoptotic (%),[10],63%
same,Population Fragmented Nuclei (%),[10],6%
same,Population Healthy Nuclei (%),[10],84%
same,Population Hoechst High Intensity Objects (%),[10],7%
same,Population Membrane Permeable-Phenotype (%),[10],12%
same,Population Mitochondria Different-Phenotype (%),[10],15%
same,Population Mitotic Cells (%),[10],36%
same,Population Normal (%),[10],92%
same,Population Pyknosed Nuclei (%),[10],9%
same,Population Tubulin-Different-Phenotype (%),[10],18%
same,Total Cell Count,[10],153
same,Population Apoptotic (%),[11],77%
same,Population Fragmented Nuclei (%),[11],18%
same,Population Healthy Nuclei (%),[11],54%
same,Population Hoechst High Intensity Objects (%),[11],11%
same,Population Membrane Permeable-Phenotype (%),[11],7%
same,Population Mitochondria Different-Phenotype (%),[11],55%
same,Population Mitotic Cells (%),[11],22%
same,Population Normal (%),[11],88%
same,Population Pyknosed Nuclei (%),[11],27%
same,Population Tubulin-Different-Phenotype (%),[11],62%
same,Total Cell Count,[11],73
same,Population Apoptotic (%),[12],54%
same,Population Fragmented Nuclei (%),[12],10%
same,Population Healthy Nuclei (%),[12],60%
same,Population Hoechst High Intensity Objects (%),[12],4%
same,Population Membrane Permeable-Phenotype (%),[12],36%
same,Population Mitochondria Different-Phenotype (%),[12],82%
same,Population Mitotic Cells (%),[12],45%
same,Population Normal (%),[12],95%
same,Population Pyknosed Nuclei (%),[12],29%
same,Population Tubulin-Different-Phenotype (%),[12],73%
same,Total Cell Count,[12],130
